Paper PMC10586019 (ACS Omega, 2023)
In brackets after ≈: the same amount, converted by molar mass. Several values for one entry are separate records, joined by “and”; a condition that tells them apart may be missing. Equal entries are not always repeated. Where a SMILES comes first, the peptide text is derived from it. Where no end group is shown, it is not given here. [ ]: non-standard residue; d: D form. Orn = NCCC[C@H](N)C(=O)O; Ahx = NCCCCCC(=O)O

Tests used:
Caco-2 = test: MTT viability test, Caco-2 colon cancer cells; type: cell-based; details: Caco-2, MTT
human fibroblasts = test: MTT cytotoxicity, fibroblasts control cells; type: cell-based; details: for CC50 fibroblasts: MTT, peptide 0-200 μg/mL, 2 h, 37 °C, n = 3; for Selectivity Index fibroblasts/HT-29: SI = CC50/IC50
Vero cells = test: MTT cytotoxicity, Vero control cells; type: cell-based; details: for CC50 Vero: MTT, peptide 0-200 μg/mL, 2 h, 37 °C, n = 3; for Selectivity Index Vero/HT-29: SI = CC50/IC50
In short: (§1)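 Cells are grown in RPMI-1640 with 10% FBS, seeded at 1 × 10^4 per well, and synchronized for 24 h. Medium is replaced with peptide (0–200 μg/mL) in the same medium for 2 h at 37 °C. MTT (5 mg/mL solution) is added for 4 h at 37 °C, and formazan is dissolved in DMSO for 30 min at 37 °C. Absorbance is read at 570 nm.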

[1] = MTT cytotoxicity, Vero control cells; type: cell-based; details: Caco-2
In short: as §1

[2] = MTT cytotoxicity, HEK-293 control cells; type: cell-based; details: Caco-2
In short: as §1

HEK-293 = test: MTT cytotoxicity, HEK-293 control cells; type: cell-based; details: for CC50 HEK-293: MTT, peptide 0-200 μg/mL, 2 h, 37 °C, n = 3; for Selectivity Index HEK-293/HT-29: SI = CC50/IC50
In short: as §1

Hemolytic activity = type: cell-based, human; details: Caco-2
In short: (§2)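 Erythrocytes from healthy O+ donors (EDTA blood) are spun at 500 rpm and washed 3× in 0.9% saline. Peptide (final 200 to 6.2 μg mL−1) is mixed 1:1 with 2% hematocrit suspension for 2 h at 37 °C, then spun 2500 rpm for 5 min. Supernatant A450 is read. Positive controls are distilled water and Tween 20; the negative is 0.9% saline. The readout is the concentration causing 10% hemolysis.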

erythrocytes = test: Hemolytic activity; type: cell-based, human; details: SI = hemolysis10%/IC50
In short: as §2

[3] = MTT cytotoxicity, fibroblasts control cells; type: cell-based, human; details: Caco-2
Du-145 = test: MTT viability test, Du-145 prostate cancer cells; type: cell-based; details: for IC50 Du-145: peptide 0-200 μg/mL during 2 h, mean ± SE n = 3; for IC50: read-out: IC50 Du-145, peptide 0-200 μg/mL during 2 h, mean ± SE n = 3
In short: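 Du-145 cells are seeded at 1 × 10^4 per well and synchronized for 24 h. They are exposed to peptide (0–200 μg/mL) in medium for 2 h at 37 °C. MTT (5 mg/mL solution) is added for 4 h at 37 °C, DMSO solubilization runs 30 min at 37 °C, and A570 is read. Data are mean ± SE, n = 3.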

Galleria mellonella [4] = test: Galleria mellonella toxicity test; type: in vivo; details: 20-100 mg/Kg, 10 days, Kaplan-Meyer, n = 2
Galleria mellonella [5] = details: at 33 mg/kg; cited from earlier work

Compound | decrease of IC50 in Caco-2 cells compared to the parent peptide RWQWRWQWR (Caco-2) | CC50 fibroblasts (human fibroblasts) | Selectivity Index fibroblasts/HT-29 (human fibroblasts) | CC50 Vero (Vero cells) | Selectivity Index Vero/HT-29 (Vero cells) | selectivity ratio [1] | selectivity ratio [2] | CC50 HEK-293 (HEK-293) | Selectivity Index HEK-293/HT-29 (HEK-293) | selectivity ratio (Hemolytic activity) | Selectivity Index erythrocytes/HT-29 (erythrocytes) | fold increase in potency against Caco-2 versus parent peptide (Caco-2) | selectivity ratio [3] | IC50 Du-145 (Du-145) | IC50 (Du-145) | toxicity (Galleria mellonella [4]) | mortality in Galleria (previous study) (Galleria mellonella [5])
N=C(N)NCCC[C@H](NC(=O)[C@H](Cc1c[nH]c2ccccc12)NC(=O)[C@H](CCC(N)=O)NC(=O)[C@H](Cc1c[nH]c2ccccc12)NC(=O)[C@H](CCCNC(=N)N)NC(=O)[C@H](Cc1c[nH]c2ccccc12)NC(=O)[C@H](CCC(N)=O)NC(=O)[C@H](Cc1c[nH]c2ccccc12)NC(=O)[C@H](CCCNC(=N)N)NC(=O)CCCCCN)C(N)=O [Ahx-[Pal]] (H-[Ahx]RWQWRWQWR-NH2) | approx. 50% | 98 μM and 157 μg/mL | 0.8 | 40 μM and 64 μg/mL | 0.3 | 1 | 2.2 | 86 μM and 132 μg/mL | 0.7 | > 3.1 | >1.1 |  |  |  |  |  | 
N=C(N)NCCC[C@H](NC(=O)[C@H](Cc1c[nH]c2ccccc12)NC(=O)[C@H](CCC(N)=O)NC(=O)[C@H](Cc1c[nH]c2ccccc12)NC(=O)[C@@H](N)CCCNC(=N)N)C(=O)N[C@@H](Cc1c[nH]c2ccccc12)C(=O)N[C@@H](CCC(N)=O)C(=O)N[C@@H](Cc1c[nH]c2ccccc12)C(=O)N[C@@H](CCCN)C(N)=O [^9[Orn] [Pal]] (H-RWQWRWQW[Orn]-NH2) | approx. 50% | 55 μM and 79 μg/mL | 0.5 | 46 μM and 67 μg/mL | 0.4 | 1.2 | 1.3 | 51 μM and 74 μg/mL | 0.5 | > 3.4 | >1.3 | 2 fold | 1.4 | 89 µg/mL (≈ 61.6 µM) | 62 µM | did not show any significant toxicity | 
N.N.[Cl][Pt][Cl] [cisplatin] |  |  |  |  |  |  |  |  |  |  |  |  |  |  |  |  | 60%
RWQWRWQWR-NH2 [[Pal]] |  | > 134 μM and > 200 μg/mL |  | 21 μM and 31 μg/mL |  | 0.2 | 0.8 | 68 μM and 101 μg/mL | 0.7 | 1.6 | 1.3 |  |  | 60 µg/mL | 40 µM |  | 
